Calls of active or inactive are those of the source. The rule behind the calls is not given here.
Tests used:
HepG2 [1] = assay: Growth inhibition of human HepG2 cells at cytotoxic IC100 measured every 10 mins for first 24 hrs and every 30 mins for remaining 48 hrs by RT-CES analysis; format: functional, cell-based
HepG2 [2] = assay: Induction of apoptosis in human HepG2 cells assessed as condensed nuclei at cytotoxic IC100 measured after 48 hrs by DAPI/Annexin-V-Fluos staining based fluorescent microscopic method; format: functional, cell-based
How it was run: (§1)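 Cells on coverslips were treated after 24 h in culture and stained 48 h later with Annexin-V-Fluos plus DAPI nuclear stain. Cells were then examined by fluorescence microscopy for Annexin V-positive cells with condensed nuclei.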

SNU-475 [3] = assay: Growth inhibition of human SNU475 cells at cytotoxic IC100 measured every 10 mins for first 24 hrs and every 30 mins for remaining 48 hrs by RT-CES analysis; format: functional, cell-based
SNU-475 [4] = assay: Induction of apoptosis in human SNU475 cells assessed as condensed nuclei at cytotoxic IC100 measured after 72 hrs by light microscopic method; format: functional, cell-based
Homo sapiens = species: Homo sapiens; assay: Inhibition of tubulin polymerization (unknown origin)
SNU-475 [5] = assay: Induction of apoptosis in human SNU475 cells assessed as condensed nuclei at cytotoxic IC100 measured after 48 hrs by DAPI/Annexin-V-Fluos staining based fluorescent microscopic method; format: functional, cell-based; how it was run: as §1
Mahlavu [6] = assay: Growth inhibition of human Mahlavu cells at cytotoxic IC100 measured every 10 mins for first 24 hrs and every 30 mins for remaining 48 hrs by RT-CES analysis; format: functional, cell-based
MRC5 = assay: Cytotoxicity against human MRC5 cells assessed as growth inhibition after 72 hrs by SRB assay; format: cell-based; settings: Homo sapiens, MRC5, 72 h; read-out: IC50
How it was run: (§2)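 Cells seeded at 2000–3000 per well and grown 24 h at 37C, then treated in triplicate with compounds dissolved in DMSO over a 40–0.3 range for 72 h. Cells were fixed with 10% TCA for 1 h, stained with 0.4% SRB in 1% acetic acid, washed with 1% acetic acid and air-dried. Bound dye was solubilized in 10 mM Tris base and read at 515 nm. % inhibition and IC50 were calculated against DMSO-only controls.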

SNU-475 [7] = assay: Cytotoxicity against human SNU475 cells assessed as growth inhibition after 72 hrs by SRB assay; format: functional, cell-based; settings: SNU-475, 72 h; how it was run: as §2
HepG2 [8] = assay: Cytotoxicity against human HepG2 cells assessed as growth inhibition after 72 hrs by SRB assay; format: functional, cell-based; settings: HepG2, 72 h; how it was run: as §2
Huh-7 [9] = assay: Growth inhibition of human HuH7 cells at cytotoxic IC100 measured every 10 mins for first 24 hrs and every 30 mins for remaining 48 hrs by RT-CES analysis; format: functional, cell-based
HepG2 [10] = assay: Induction of apoptosis in human HepG2 cells assessed as accumulation at subG1 phase at cytotoxic IC100 measured after 72 hrs by propidium iodide staining based flow cytometry; format: functional, cell-based
How it was run: (§3)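 After 24, 48 and 72 h, cells were fixed in ice-cold 70% ethanol for 3 h, stained with propidium iodide, and cell-cycle distribution was read on a MUSE Cell Analyzer.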

MCF7 = assay: Cytotoxicity against human MCF7 cells assessed as growth inhibition after 72 hrs by SRB assay; format: functional, cell-based; settings: MCF7, 72 h; how it was run: as §2
HepG2 [11] = assay: Induction of apoptosis in human HepG2 cells assessed as accumulation at G2/M phase at cytotoxic IC100 measured after 48 hrs by propidium iodide staining based flow cytometry; format: functional, cell-based; how it was run: as §3
SNU-475 [12] = assay: Induction of apoptosis in human SNU475 cells assessed as PARP cleavage at cytotoxic IC100 measured after 24 hrs by Western blot method; format: functional, cell-based
SNU-475 [13] = assay: Induction of apoptosis in human SNU475 cells assessed as accumulation at subG1 phase at cytotoxic IC100 measured after 72 hrs by propidium iodide staining based flow cytometry; format: functional, cell-based; how it was run: as §3
Huh-7 [14] = assay: Cytotoxicity against human HuH7 cells assessed as growth inhibition after 72 hrs by SRB assay; format: functional, cell-based; settings: Huh-7, 72 h; how it was run: as §2
MCF-12A = assay: Cytotoxicity against human MCF12A cells assessed as growth inhibition after 72 hrs by SRB assay; format: cell-based; how it was run: as §2
HepG2 [15] = assay: Induction of apoptosis in human HepG2 cells assessed as PARP cleavage at cytotoxic IC100 measured after 24 hrs by Western blot method; format: functional, cell-based
HCT-116 = assay: Cytotoxicity against human HCT116 cells assessed as growth inhibition after 72 hrs by SRB assay; format: functional, cell-based; settings: HCT-116, 72 h; how it was run: as §2
Mahlavu [16] = assay: Cytotoxicity against human Mahlavu cells assessed as growth inhibition after 72 hrs by SRB assay; format: functional, cell-based; how it was run: as §2
HepG2 [17] = assay: Induction of apoptosis in human HepG2 cells assessed as condensed nuclei at cytotoxic IC100 measured after 72 hrs by light microscopic method; format: functional, cell-based
SNU-475 [18] = assay: Induction of apoptosis in human SNU475 cells assessed as accumulation at G2/M phase at cytotoxic IC100 measured after 48 hrs by propidium iodide staining based flow cytometry; format: functional, cell-based; how it was run: as §3
SNU-475 [19] = assay: Induction of apoptosis in human SNU475 cells assessed as decrease in CDK expression level at cytotoxic IC100 measured after 24 hrs by Western blot method; format: functional, cell-based
[20] = biological target: G2/mitotic-specific cyclin-B1 (Homo sapiens) (UniProt P14635); assay: Inhibition of Cyclin B1 phosphorylation at Ser147 residue in human HepG2 cells at cytotoxic IC100 measured after 24 hrs by Western blot method; format: cell-based
Sequence of G2/mitotic-specific cyclin-B1 (Homo sapiens) (P14635 whole entry): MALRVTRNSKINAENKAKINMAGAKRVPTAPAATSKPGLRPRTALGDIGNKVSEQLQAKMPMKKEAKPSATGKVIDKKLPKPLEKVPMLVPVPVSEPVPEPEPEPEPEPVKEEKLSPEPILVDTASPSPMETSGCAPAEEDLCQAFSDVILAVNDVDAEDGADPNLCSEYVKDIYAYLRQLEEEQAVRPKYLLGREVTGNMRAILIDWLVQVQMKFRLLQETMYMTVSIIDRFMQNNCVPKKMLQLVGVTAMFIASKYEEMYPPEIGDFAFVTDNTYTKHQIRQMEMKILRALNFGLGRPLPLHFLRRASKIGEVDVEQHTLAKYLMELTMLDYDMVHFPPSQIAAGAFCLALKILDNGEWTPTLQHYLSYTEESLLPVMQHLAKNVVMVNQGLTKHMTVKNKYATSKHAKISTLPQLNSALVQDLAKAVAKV

[21] = biological target: T1, Retinoblastoma-associated protein (Homo sapiens) (UniProt P06400); assay: Inhibition of retinoblastoma phosphorylation in human SNU475 cells at cytotoxic IC100 measured after 24 hrs by Western blot method; format: cell-based
T1 sequence (whole entry): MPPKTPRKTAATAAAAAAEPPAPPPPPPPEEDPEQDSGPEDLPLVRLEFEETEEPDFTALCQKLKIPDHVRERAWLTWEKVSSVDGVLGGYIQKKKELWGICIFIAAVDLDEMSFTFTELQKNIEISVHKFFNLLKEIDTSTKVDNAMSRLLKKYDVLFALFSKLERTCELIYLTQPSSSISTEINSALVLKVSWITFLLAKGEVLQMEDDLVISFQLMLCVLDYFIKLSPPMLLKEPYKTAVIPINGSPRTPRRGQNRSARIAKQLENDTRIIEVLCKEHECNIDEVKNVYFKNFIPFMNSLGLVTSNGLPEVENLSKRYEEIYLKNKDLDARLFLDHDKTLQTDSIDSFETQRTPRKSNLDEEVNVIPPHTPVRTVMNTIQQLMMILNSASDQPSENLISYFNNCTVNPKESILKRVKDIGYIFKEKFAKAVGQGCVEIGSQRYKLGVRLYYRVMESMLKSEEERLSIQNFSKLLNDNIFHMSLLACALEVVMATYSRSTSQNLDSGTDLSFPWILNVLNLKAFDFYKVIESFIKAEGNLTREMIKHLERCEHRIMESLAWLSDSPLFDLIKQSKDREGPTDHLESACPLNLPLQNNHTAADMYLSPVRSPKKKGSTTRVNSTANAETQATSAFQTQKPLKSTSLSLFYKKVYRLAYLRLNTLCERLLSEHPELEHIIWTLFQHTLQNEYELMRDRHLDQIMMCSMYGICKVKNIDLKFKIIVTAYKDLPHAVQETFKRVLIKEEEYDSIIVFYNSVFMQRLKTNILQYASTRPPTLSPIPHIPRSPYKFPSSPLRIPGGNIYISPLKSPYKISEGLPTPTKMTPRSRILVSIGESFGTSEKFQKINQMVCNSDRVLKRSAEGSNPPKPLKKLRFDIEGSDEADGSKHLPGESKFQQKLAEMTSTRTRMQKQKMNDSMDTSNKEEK

HepG2 [22] = assay: Increase in p21 protein expression in human HepG2 cells at cytotoxic IC100 measured after 24 hrs by Western blot method relative to control; format: functional
SNU-475 [23] = assay: Increase in p21 protein expression in human SNU475 cells at cytotoxic IC100 measured after 24 hrs by Western blot method relative to control; format: functional
HepG2 [24] = assay: Induction of apoptosis in human HepG2 cells assessed as decrease in cyclin B1 protein expression level at cytotoxic IC100 measured after 24 hrs by Western blot method; format: functional, cell-based
[25] = biological target: T1, Retinoblastoma-associated protein (Homo sapiens); assay: Inhibition of retinoblastoma phosphorylation in human HepG2 cells at cytotoxic IC100 measured after 24 hrs by Western blot method; format: cell-based
HepG2 [26] = assay: Induction of apoptosis in human HepG2 cells assessed as decrease in CDK expression level at cytotoxic IC100 measured after 24 hrs by Western blot method; format: functional; parameters: scale not given: the % may be the effect or the level left

Row | inhibition (Homo sapiens) | Compound | growth inhibition (GI) (HepG2 [1]) | Activity (HepG2 [2]) | growth inhibition (GI) (SNU-475 [3]) | Activity (SNU-475 [4]) | Activity (SNU-475 [5]) | growth inhibition (GI) (Mahlavu [6]) | IC50 (MRC5) | IC50 (SNU-475 [7]) | IC50 (HepG2 [8]) | growth inhibition (GI) (Huh-7 [9]) | Activity (HepG2 [10]) | IC50 (MCF7) | Activity (HepG2 [11]) | Activity (SNU-475 [12]) | Activity (SNU-475 [13]) | IC50 (Huh-7 [14]) | IC50 (MCF-12A) | Activity (HepG2 [15]) | IC50 (HCT-116) | further results
1 | inactive | COc1cc(OC)c(C(=O)/C=C/c2cn(-c3ccccc3)nc2-c2cccnc2)c(OC)c1 | Active | Active | Active | Active | Active | Active | 1300 nM | 800 nM | 1400 nM | Active | Active | 1000 nM | Active | Active | Active | 500 nM | 1200 nM | Active | 300 nM | IC50 (Mahlavu [16]): 1100 nM; Activity (HepG2 [17]): Active; Activity (SNU-475 [18]): Active
2 | inactive | COc1ccc(OC)c(C(=O)/C=C/c2cn(-c3ccccc3)nc2-c2ccncc2)c1 | Active | Active | Active | Active | Active | Active | 3100 nM | 2000 nM | 4800 nM | Active | Active | 1400 nM | Active | Active | Active | 1700 nM | 3000 nM | Active | 900 nM | Activity (SNU-475 [19]): Active; inhibition [20]: 50%; inhibition [21]: Active; fold change (FC) (HepG2 [22]): 5 - 6; fold change (FC) (SNU-475 [23]): 2; Activity (HepG2 [24]): Active; inhibition [25]: Active; IC50 (Mahlavu [16]): 1600 nM; Activity (HepG2 [17]): Active; Activity (HepG2 [26]): 50%; Activity (SNU-475 [18]): Active
3 | inactive | COc1ccc(OC)c(C(=O)/C=C/c2cn(-c3ccccc3)nc2-c2cccnc2)c1 | Active | Active | Active | Active | Active | Active | 2700 nM | 1900 nM | 3400 nM | Active | Active | 1500 nM | Active | Active | Active | 1300 nM | 2400 nM | Active | 1000 nM | Activity (SNU-475 [19]): Active; inhibition [20]: 50%; inhibition [21]: Active; fold change (FC) (HepG2 [22]): 5 - 6; fold change (FC) (SNU-475 [23]): 2; Activity (HepG2 [24]): Active; inhibition [25]: Active; IC50 (Mahlavu [16]): 2000 nM; Activity (HepG2 [17]): Active; Activity (HepG2 [26]): 50%; Activity (SNU-475 [18]): Active

From ChEMBL document CHEMBL4004857, “Synthesis and biological evaluation of novel pyrazolic chalcone derivatives as novel hepatocellular carcinoma therapeutics” (Eur J Med Chem, 2017)
